Measurements: PubChem BioAssay AID588842 (Broad Institute, 2011)
Inconclusive results are not listed. Active and inactive are the calls of the source.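 How the source made its calls: active means cytotoxic compounds whose fitted half-effect concentration is at most twice the top tested dose in every test run; inconclusive means test runs disagree, or a flat moderate drop, or a poor fit; inactive means inactive in every run, including wrong-direction effects.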

Assays:
[1] = cytotoxicity in ldlA[mSR-BI] CHO cells, dose response, cytotoxicity control for HDL uptake inhibitor project, cell-based, CellTiter-Glo ATP, 24 h, dry powder, set 4 (AID 588842); details: ldlA[mSR-BI] CHO cells viability, CellTiter-Glo ATP, 24 h
How it was run: (§1)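 assay system = ldlA[mSR-BI] cells | quantity = 4,000 cells per well | buffer or medium = Ham's F12 medium with 10% FCS and PSG | evaluation = IC50 from compound dose-response curves of cell viability | schedule = 24 h compound exposure at 37 °C, then 10 min CellTiter-Glo incubation | signal = luciferase luminescence reporting cellular ATP, CellTiter-Glo reagent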

[2] = tested on: ldlA[mSR-BI] CHO cells viability, CellTiter-Glo ATP, 24 h; assay: as above
How it was run: as §1

Structure (SMILES)	activity change, negative = cytotoxicity ([1]; at 35 µM (top of the series))	AC50 [2] [µM]	other results
CCC(=O)N1CCc2cc(-c3csc(NC(=O)c4cccnc4)n3)ccc21	-3.5% (inactive)		
CCOc1ccc(NC(=O)CN2CCN(CC(=O)Nc3cc(OC)cc(OC)c3)CC2)cc1			activity change, negative = cytotoxicity ([1]; at 68 µM (top of the series)): -20% (inactive)
CC(C(=O)NC1CCCC1)N(C(=O)Cc1ccccc1)C1CCCCC1 (configuration not stated)	-1.74% (inactive)		
CCC(=O)N1CCc2cc(-c3csc(NC(=O)c4ccncc4)n3)ccc21	-2.04% (inactive)		
CC(C)NC(=O)Nc1cccc2c1O[C@H](CN(C)Cc1ccc(Cl)c(Cl)c1)[C@@H](C)CN([C@@H](C)CO)C2=O		58	
CCC(=O)N1CCc2cc(-c3csc(NC(=O)c4ccc(F)cc4)n3)ccc21		48.2	
CCC(=O)N1CCc2cc(-c3csc(N)n3)ccc21	-18.4% (inactive)		
CC(C(=O)NC1CCCC1)N(C(=O)Cn1nnc(-c2ccc3c(c2)OCO3)n1)C1CCCCC1 (configuration not stated)	-16.1% (inactive)		
C[C@@H]1CN([C@H](C)CO)C(=O)c2cc(NC(=O)Cc3cn(C)c4ccccc34)ccc2O[C@H]1CN(C)S(=O)(=O)c1ccc(F)cc1		47.7	
O=C(Nc1nc(-c2ccc3c(c2)CCN3S(=O)(=O)c2ccccc2)cs1)c1ccco1	-30.8% (inactive)		
CCC(=O)N1CCc2cc(-c3csc(NC(=O)c4ccccc4)n3)ccc21		67.8	
COc1c(NC(=O)C(=O)c2ccc(OCCN3CCOCC3)c3ccccc23)cc(C(C)(C)C)cc1NS(C)(=O)=O		15.5	
CCCCCCC1CCC/C1=N\NC(N)=S (configuration not stated)		3.86	
CCC(=O)N1CCc2cc(-c3csc(NC(=O)c4cnco4)n3)ccc21	-1.99% (inactive)		
CCC(=O)N1CCc2cc(-c3csc(NC(=O)c4ccoc4)n3)ccc21	-8.58% (inactive)		
C[C@H]1CN([C@@H](C)CO)C(=O)c2cccc(NC(=O)Nc3ccccc3)c2O[C@@H]1CN(C)Cc1ccc(Cl)c(Cl)c1		29.8	
COc1ccc(-c2nnn(CC(=O)N(C3CCCCC3)C(C)C(=O)NC3CCCC3)n2)cc1OC (configuration not stated)	-11.1% (inactive)		
CCC(=O)N1CCc2cc(-c3csc(NC(=O)c4ccc(Cl)cc4)n3)ccc21	-5.95% (inactive)		
CCC(=O)N1CCc2cc(-c3csc(NC(=O)c4ccco4)n3)ccc21	-17.6% (inactive)		
CCOc1ccccc1/C=C/c1onc(C)c1S(=O)(=O)N1CCC(C(=O)NC(C)(C)C)CC1		30.1	
C[C@@H]1CN([C@H](C)CO)C(=O)c2cc(NC(=O)Cc3cn(C)c4ccccc34)ccc2O[C@H]1CN(C)S(=O)(=O)c1ccc(Cl)cc1	-19% (inactive)		
CCC(=O)N1CCc2cc(-c3csc(NC(=O)c4ccc(OC)cc4)n3)ccc21	-11.6% (inactive)		
